Source: PubChem BioAssay
SR-BI HDL uptake: mouse SR-BI HDL lipid transfer inhibition. actives 0.96% (n = 320,000). ldlA[mSR-BI] CHO cells, DiI-HDL uptake fluorescence, 3 h. Q61009. inhibition, % at 12.5 µM;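 active means mean replicate inhibition of at least 70% and a set share of replicates each scoring 70 or more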;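 further: 0% = median of neutral control wells and 100% = median of positive control wells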
Target sequence (Q61009 whole entry, looked up): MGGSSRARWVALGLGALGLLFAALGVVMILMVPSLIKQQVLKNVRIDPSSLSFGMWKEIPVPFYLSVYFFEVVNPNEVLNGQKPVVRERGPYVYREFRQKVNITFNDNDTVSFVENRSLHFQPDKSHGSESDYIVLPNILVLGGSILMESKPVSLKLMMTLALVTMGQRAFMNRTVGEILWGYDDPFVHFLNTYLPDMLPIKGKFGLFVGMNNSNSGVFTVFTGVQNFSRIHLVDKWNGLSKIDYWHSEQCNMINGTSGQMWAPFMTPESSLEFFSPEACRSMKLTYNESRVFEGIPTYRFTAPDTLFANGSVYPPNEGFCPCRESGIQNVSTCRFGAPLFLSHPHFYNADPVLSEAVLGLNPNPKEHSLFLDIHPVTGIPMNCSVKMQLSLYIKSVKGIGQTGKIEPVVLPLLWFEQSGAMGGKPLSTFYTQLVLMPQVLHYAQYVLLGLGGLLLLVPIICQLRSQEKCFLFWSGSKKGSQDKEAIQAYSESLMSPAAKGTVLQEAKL
CAL PDZ FP-1: human CAL PDZ-peptide interaction inhibition; Q9HD26; purified CAL PDZ, TMR-peptide fluorescence polarization, 1 h; inhibition, % at 20 µM; actives 0.02% (n = 330,000);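 active means highest replicate inhibition of at least 40%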;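 further: plate controls were DMSO neutral control wells for no effect and unlabeled competitor peptide control wells for full effect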
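Test system: tagged CAL PDZ domain / Buffer or medium: sodium phosphate/NaCl buffer pH 7.4 with TCEP, IgG, Thesit / Reagent: TMR-labelled reporter peptide T*-PRC34 bound in PDZ groove / Compound dosing: single point, 20 µM / Schedule: 1 h incubation at room temperature before polarization reading / Technique: fluorescence polarization (mP) / Benchmarks: unlabelled peptide, DMSO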
CAL PDZ FP-2: inhibitors of human CAL PDZ peptide binding; purified CAL PDZ, TMR-peptide fluorescence polarization, 1 h; actives 0.92% (n = 300,000); inhibition, % at 24.9 µM; Q9HD26; AID 602252;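 active means mean inhibition of at least 30% with at least half of replicates also reaching 30%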;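 further: 0% = DMSO neutral control and 100% = excess unlabeled competitor peptide PRC23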
miR122 inh: miR-122 inhibition in Huh7 cells | Huh7 miR-122 Renilla luciferase sensor, 48 h; neutral wells = 0, positive control = 100 | activation (reporter increase), % at 12.5 µM | actives 0.3% (n = 340,000) | AID 602342;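 active means mean replicate activation score at least 90 and every replicate individually at or above 90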;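 further: higher luciferase means less miR-122 activity so hits act as miR-122 inhibitors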
SR-BI uptake up: activators of SR-BI mediated HDL lipid uptake; CHO ldlA[mSR-BI] cells, DiI-HDL uptake fluorescence, 3 h; 100 = double the neutral-control signal; activation, % at 12.5 µM; actives 0.096% (n = 320,000); AID 504775;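 active means mean replicate activation of at least 60% and every replicate at or above 60%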;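 further: 0% = median plate neutral-control signal and 100% = twice that signal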
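Material: SR-BI-overexpressing, LDLR-lacking CHO cells; schedule: compound exposure 3 h, 37 °C; reagent: DiI-labelled HDL at 10 µg/mL final; technique: bottom-read fluorescence, 550/595 nm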
ARNT TACC3 PPI: disrupts binding between human ARNT and TACC3 | AlphaScreen His-ARNT PAS-B/GST-TACC3 binding, luminescence; TACC3 fragment carries E629A point mutation | Q9Y6A5 | inhibition, % at 9.99 µM | actives 0.66% (n = 390,000);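 active means mean inhibition of replicates at least 50% and at least half of replicates each reaching 50%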;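 further: 0% = complete ARNT plus TACC3 wells and 100% = ARNT alone without TACC3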
Active calls of the source: *; . = no result shown; + = active, no number; [ ] = dose if it differs, or a comment. This is a sample that favours compounds with a hit; in the whole collection about 2.1% have one here.

SMILES	SR-BI HDL uptake	CAL PDZ FP-1	CAL PDZ FP-2	miR122 inh	SR-BI uptake up	ARNT TACC3 PPI
COc1ccc(-c2csc(NC(=O)c3ccccc3NS(=O)(=O)c3ccc(C)cc3)n2)cc1	93*	0	-6	3	-93	-22
COc1ccc(NC(=O)c2ccc3c(c2)CCN3S(C)(=O)=O)cc1	.	.	.	-1	.	.
CCc1noc(C)c1C(=O)N1CCN(S(=O)(=O)c2cccs2)CC1	6	0	50*	.	-6	-4
O=C(c1cc(-c2ccccc2)on1)N1CCN(c2ccccc2)CC1	1	1	0	6	-1	-9
Cc1sc2ncnc(N/N=C/c3ccc(O)cc3)c2c1C	19	-3	-3	6	-19	41
N#Cc1sc2nc(-c3cccs3)cc(-c3ccccc3)c2c1N	84*	-1	-4	5	-84	-7
CC(C)CNc1nc(S(=O)(=O)c2ccccc2)c(Cl)s1	0	-2	-4	5	0	5
COc1ccc2ccccc2c1/C=N/O	-1	-1	36*	-6	1	-6
Cc1ccc(S(=O)(=O)N(C)c2ccc(OCC(=O)NCC3(N(C)C)CCCCC3)cc2)cc1	83*	-1	-5	12	-83	-29
O=C(C[C@H]1C[C@@H]2c3cc(NS(=O)(=O)c4ccc(F)cc4)ccc3O[C@@H]2[C@H](CO)O1)N1CCCCC1	.	.	.	5[16.7 µM]	.	-2
Cc1ccc(-c2n[nH]c(=S)c3ccccc23)cc1S(=O)(=O)NCC1CCCO1 (stereo not drawn)	25	-4	39*	51	-25	.
C[C@H](CO)N1C[C@H](C)[C@@H](CN(C)C)Oc2ccc(NC(=O)Nc3cccc4ccccc34)cc2CC1=O	.	.	.	0[16.7 µM]	.	-3
CC(=O)Nc1sc(/C(C#N)=C\c2cccc(Cl)c2)nc1-c1ccc(C)cc1	82*	0	-2	3	-82	-5
CCOC(=O)N1CCc2cc(OC)c(OC)c3c2c1cc1cc(OC)c(OC)cc13	86*	2	-5	6	-86	6
O=C1CC(=Nc2ccccc2)NN1c1ccccc1	108*	0	-2	-3	-108	16
CSc1nsc(/C=C/Nc2ccc(O)cc2C)c1C#N	81*	-1	-1	-1	-81	.
CCOc1ccc(S(=O)(=O)N2Cc3ccccc3CC2C(=O)O)cc1 (stereo not drawn)	7	1	51*	-12	-7	14
COc1ccc(C(=O)Nc2cc(OC)c(Cl)cc2OC)cc1	57	-1	37*	.	-57	-5
COc1ccccc1OCCC(=O)OCC(=O)NCc1ccc(F)cc1	-18	0	-5	4	18	0
CCCCCCn1cc(C(=O)O)c(=O)c2cc(F)c(N3CCN(C)CC3)cc21	19	-1	30*	-6	-19	31
Cc1ccc(C(=O)N/N=C/c2c(O)ccc3ccccc23)cn1	93*	.	-3	.	-93	-6
COCC(=O)N(C)C[C@H]1Oc2ncc(C#Cc3cccnc3)cc2C(=O)N([C@H](C)CO)C[C@H]1C	.	.	.	-6[16.7 µM]	.	-7
C[C@H]1CN([C@@H](C)CO)C(=O)c2cccc(NC(=O)C3CCCCC3)c2O[C@@H]1CN(C)Cc1ccc(C(F)(F)F)cc1	.	.	.	94*[16.7 µM]	.	0
COc1cccc2cc(-c3n[nH]c(=S)n3C)oc12	1	-2	-4	.	-1	1
COc1ccc(-c2sc3cc4c(cc3c2C#Cc2ccc(N)cc2)OCO4)cc1	93*	0	-4	8	-93	-5
SMILES	SR-BI HDL uptake	CAL PDZ FP-1	CAL PDZ FP-2	miR122 inh	SR-BI uptake up	ARNT TACC3 PPI
Cc1cccc(C(=O)NCc2nnc(SCC(=O)Nc3nnc(C)s3)n2C)c1	-12	0	6	-13	12	-28
O=C(O)Cc1sc(-c2ccc(Cl)cc2)nc1-c1ccccc1	-16	-1	54*	3	16	0
CCOCCCNC(=O)c1ccc2nc(-c3ccc(OC)c(OC)c3)c(-c3ccc(OC)c(OC)c3)nc2c1	62	0	2	.	-62	-7
O=C(Nc1cccc(-c2csc(Nc3ccc(Cl)cc3)n2)c1)c1cc([N+](=O)[O-])cc(C(F)(F)F)c1	127*	0	-1	1	-127	-11
C[C@@H]1CN([C@@H](C)CO)C(=O)c2cc(-c3cccc(C#N)c3)cnc2O[C@@H]1CN(C)C(=O)C1CCC1	.	.	.	10[16.7 µM]	.	-10
CCOc1ccccc1NC(=O)C(=O)N/N=C/c1cc(Br)ccc1O	126*	0	67*	1	-126	-3
C[C@@H]1CCCCO[C@@H](CN(C)Cc2ccccc2)[C@@H](C)CN([C@@H](C)CO)C(=O)c2cc(NC(=O)Nc3ccc(F)cc3)ccc2O1	.	.	.	2[16.7 µM]	.	-1
CC(C)c1cn(CC[C@H]2CC[C@@H](NC(=O)Nc3cc(Cl)cc(Cl)c3)[C@@H](CO)O2)nn1	.	.	.	-18[16.7 µM]	.	-11
COc1cc2sc3cc(NCCCN4CCOCC4)ccc3c(=O)c2cc1OC	53	-1	-10	.	-53	28*
COc1ccc(C)cc1Nc1n[n+](-c2ccccc2)c(-c2cc([N+](=O)[O-])cc(OC)c2O)s1	95*	0	-2	.	-95	0
COc1cc(C(=O)NCCC(C)C)ccc1OCc1ccc(Cl)cc1Cl	82*	-1	-2	.	-82	-6
C[C@@H]1CN([C@H](C)CO)C(=O)Cc2cc(NC(=O)CCN3CCOCC3)ccc2O[C@@H]1CN(C)S(=O)(=O)c1cccs1	.	.	.	3[16.7 µM]	.	.
O=C(NNC(=O)c1ccccc1O)c1ccc(Cl)c(S(=O)(=O)N2CCc3ccccc32)c1	117*	-2	-8	9	-117	13
Cn1cccc1/C=C1\SC(=Nc2ccccc2)NC1=O	17	-1	.	-7	-17	3
C[C@@H]1CN([C@H](C)CO)C(=O)Cc2cc(NC(=O)Nc3ccc(C(F)(F)F)cc3)ccc2O[C@@H]1CN(C)S(=O)(=O)c1ccc(Cl)cc1	.	.	.	11[16.7 µM]	.	.
CN(C)CCCn1c(=S)[nH]c2sc3c(c2c1=O)CCCC3	-6	-1	49*	-4	6	8
CCc1nn(C(C)C(=O)NCCN2CCN(c3cccc(C)c3C)CC2)c(=O)c2cc3occc3n12 (stereo not drawn)	80*	-1	-2	-3	-80	2
C[C@H](O)C#Cc1ccc2c(c1)O[C@@H](CN(C)Cc1ccncc1)[C@H](C)CN([C@@H](C)CO)S2(=O)=O	.	.	.	-1[16.7 µM]	.	2
Cc1ccc2[nH]c3nc(NN)nnc3c2c1	-10	2	-4	-5	10	61*
CCOC(=O)[C@H]1[C@H]2COc3ccc(Cl)cc3[C@@H]2N2C(=O)c3ccc(Cl)cc3NC(=O)[C@@]12C	13	-2	-2	-4	-13	15*
